Screens (PubChem BioAssay)
This is a sample that favours compounds with a hit; in the whole collection about 4.5% have one here.
STAT1 activator – activators of IFN-gamma induced STAT1 signaling | NIH 3T3 STAT1-luciferase reporter, luminescence; 100% = IFN-gamma alone, no compound | activation (% of control), % at 5.5 µM | 200,000 tested, 2.6% active | AID 932;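 active = activation above the screen-wide mean activation plus 3 SD, cut at about 130% in these data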;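 note: raw ratio to IFN-gamma control signal so 100% means no change and 0% no light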
NF-kB expr up – NF-kB expression increase, human neuronal cells | 190,000 tested, 1.6% active | AID 1239 | NF-kB reporter expression; active compounds read high | fold change at 12.5 µM; in the data active = fold change above about 3.3
AHR act – human AHR activation | AHR-responsive luciferase reporter cells, luminescence | P35869 | activation, % at 5 µM | 320,000 tested, 2.5% active | AID 2796; in the data active = activation above about 47%;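 note: 0% = vehicle wells and 100% = reference agonist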
Target sequence (P35869 whole entry, looked up): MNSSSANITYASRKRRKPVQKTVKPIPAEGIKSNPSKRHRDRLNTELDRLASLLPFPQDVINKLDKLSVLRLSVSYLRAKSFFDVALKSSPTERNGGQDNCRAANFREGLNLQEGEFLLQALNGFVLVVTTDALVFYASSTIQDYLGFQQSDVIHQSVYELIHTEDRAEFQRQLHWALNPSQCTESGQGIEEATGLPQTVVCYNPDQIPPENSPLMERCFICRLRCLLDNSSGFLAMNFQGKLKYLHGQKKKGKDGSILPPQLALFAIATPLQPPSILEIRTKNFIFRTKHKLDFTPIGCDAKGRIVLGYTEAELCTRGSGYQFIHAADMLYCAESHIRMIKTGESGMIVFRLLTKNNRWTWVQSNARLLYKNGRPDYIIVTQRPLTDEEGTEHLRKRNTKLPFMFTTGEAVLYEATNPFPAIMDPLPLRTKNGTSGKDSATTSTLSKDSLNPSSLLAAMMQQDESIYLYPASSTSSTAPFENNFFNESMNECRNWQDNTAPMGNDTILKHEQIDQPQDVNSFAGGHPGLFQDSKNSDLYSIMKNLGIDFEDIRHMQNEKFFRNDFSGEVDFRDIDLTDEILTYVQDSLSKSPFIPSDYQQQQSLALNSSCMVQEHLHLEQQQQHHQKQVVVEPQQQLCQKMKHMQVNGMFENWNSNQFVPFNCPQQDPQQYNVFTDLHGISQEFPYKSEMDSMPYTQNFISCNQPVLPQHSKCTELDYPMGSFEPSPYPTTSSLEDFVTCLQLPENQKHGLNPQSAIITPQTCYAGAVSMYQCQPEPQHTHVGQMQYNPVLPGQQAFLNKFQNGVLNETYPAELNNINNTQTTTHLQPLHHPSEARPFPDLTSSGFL
APP 5'UTR act – activates APP 5'UTR luciferase reporter; SH-SY5Y APP 5'UTR luciferase reporter, luminescence; zero percent = DMSO vehicle wells; activation, % at 2 µM; 190,000 tested, 1% active;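 active = activation above a set limit, based on mean plus 3 SD of controls, cut at about 140% in these data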
PERK inh – human PERK inhibition, primary cell-based screen | inhibition, % at 5.6 µM | 220,000 tested, 0.17% active | CHO PERK-DD fusion, SEAP luminescence translation reporter | Q9NZJ5;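 active = inhibition above the mean inhibition of all tested compounds plus 3 SD, set separately per screening campaign, cut at about 2.9% in these data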;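 note: PERK kinase domain activated by AP20187 dimerizer at 100 nM; 0% = DMSO with dimerizer and 100% = rapamycin at 8.4 µM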
Mdm2 ligase inh – inhibitors of human Mdm2 E3 ubiquitin ligase | cell-based MDM2 ubiquitination luciferase reporter, 2 h; 0 = plate control, 100 = twice control, blank-subtracted | signal enhancement, % at 5 µM | 210,000 tested, 0.11% active;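 active = signal enhancement of 30% or more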;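 note: luminescence tracks abundance of the self-degrading MDM2-luciferase fusion protein; higher signal means inhibition of MDM2 E3 ligase activity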
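Material: stable MDM2–luciferase fusion reporter cells / Quantity: 2000 cells/well / Dosing: single 5 µM compound dose, 0.2% final DMSO / Buffer or medium: DMEM / Schedule: 4 h cell settling then 2 h compound exposure, 37 °C / Detection: luminescence with SteadyLite reagent, 15 min at room temperature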
The depositor's hits bear a star; nt = no result shown.

SMILES	STAT1 activator	NF-kB expr up	AHR act	APP 5'UTR act	PERK inh	Mdm2 ligase inh
CCOC(=O)C(NC(=O)c1ccccc1)=C1CCCCC1	92	0.99	3	7	0	-19
O=C(NC(=S)Nc1cccc2cccnc12)c1ccccc1	110	1.4	32	8	1	-5
c1cn2cc(-c3ccc4c(c3)OCO4)nc2s1	141*	6.1*	30	149*	0	-48
COc1ccccc1-n1c(SCC(=O)NC2CC2)nc2ccccc2c1=O	nt	nt	1	nt	nt	nt
CC1=CC(=O)C=C(C)C1=NOc1ccccc1[N+](=O)[O-]	95	3.7*	4	-26	3	-4
C=CCNC(=O)c1cnc(-c2ccccc2)nc1-c1ccccc1	nt	nt	4	nt	nt	nt
O=C(NC(=S)Nc1cccc(Cl)c1Cl)C1CC1	nt	nt	52*	nt	nt	nt
CN1CCN(CC#Cc2ccccc2)CC1CCO (stereo unspecified)	nt	nt	2	nt	nt	nt
Cc1cc(C)c2[nH]c(=O)c(CN(CC3CCCO3)C(=S)Nc3ccccc3)cc2c1 (stereo unspecified)	97	0.93	9	nt	0	-8
O=C(Nc1nccs1)c1ccc2c(=O)n3c(nc2c1)CCCCC3	132*	1.2	76*	66	0	-27
CC(=O)N1CCN(S(=O)(=O)c2cccc(C(=O)Nc3ccc4c(c3)OCO4)c2)CC1	99	1.4	12	-3	1	-8
COc1ccc(CCN(C)C(=O)c2ccc(S(=O)(=O)Nc3ccccc3F)cc2)cc1OC	nt	nt	1	nt	nt	nt
Cc1nn(-c2ccccc2)c(C)c1/C=N/NC(=O)c1cc(-c2ccccc2)n[nH]1	104	1.6	48*	-95	-1	-6
COc1ccc(Br)cc1/C=N/NC(=O)c1ccc(COc2ccc3c(c2)CCC3)o1	112	1	62*	4	1	-13
CCCCCCSc1cc(-c2nc3cnccn3c2NCc2ccccc2)ccc1OC	nt	nt	49*	nt	nt	nt
Cc1sc2nc(SCC(=O)C(C)(C)C)n(Cc3ccco3)c(=O)c2c1C	97	2	-2	4	0	-8
Cc1ccc(CNc2nc3ccccc3s2)s1	53	4.2*	68*	182*	0	-76
Cc1ccc(NC(=O)COc2ccccc2)c(NC(=O)c2ccco2)c1	nt	nt	7	nt	nt	nt
CCOc1ccc(S(=O)(=O)N2CCCC(C(=O)Nc3cc(C)cc(C)c3)C2)cc1 (stereo unspecified)	nt	nt	3	nt	nt	nt
O=C(CCCN1C(=O)/C(=C\c2cccc(Br)c2)SC1=S)Nc1cccnc1	90	nt	-2	5	0	nt
COc1cc2c(cc1NC(=O)CSc1nnc(Cc3cccs3)n1C)oc1ccccc12	101	0.86	47*	-2	-1	-11
CCOc1ccccc1OCCCC(=O)NNC(=O)c1ccc(F)cc1	nt	nt	4	nt	nt	nt
Cc1cc(-c2ccccc2)nc(N/N=C/c2ccccc2F)n1	nt	nt	68*	nt	nt	nt
COc1ccc(NC(=O)[C@@H]2CCCN2S(=O)(=O)c2ccccc2F)cc1S(=O)(=O)N1CCCCC1	nt	nt	-1	nt	nt	nt
c1csc(CSc2nc3ccccc3s2)c1	145*	2.8	26	55	2	-12
SMILES	STAT1 activator	NF-kB expr up	AHR act	APP 5'UTR act	PERK inh	Mdm2 ligase inh
COc1ccc(OC)c(/C=C2\SC(=S)N(Cc3cccnc3)C2=O)c1	100	3.9*	2	-13	-1	-5
Fc1ccc(N2CCN(c3cnc4ccccc4n3)CC2)cc1	nt	nt	8	nt	nt	nt
O=C(COc1ccccc1)N1CCN(C(=O)c2ccccc2F)CC1	nt	nt	2	nt	nt	nt
Cc1cc(N)n(-c2cc(C)c3ccccc3n2)n1	112	4.5*	23	137*	1	-34
O=C(O)c1cccc(COc2ccccc2Cl)c1	nt	15*	-13	nt	nt	-98
COc1ccc(/C=C(\C#N)C(=O)OCC(=O)Nc2ccc(-c3nc4ccc(C)cc4s3)cc2)cc1	115	4.5*	-7	184*	1	-52
CCCN(CCC)C(=O)c1cc(S(=O)(=O)N2CCCCC2)c[nH]1	nt	nt	0	nt	nt	nt
CCc1cc(C(=O)N/N=C/c2ccc(O)cc2O)c2ccccc2n1	nt	nt	7	nt	nt	nt
O=C(NC1CCCCC1)C1CCN(C(=O)c2ccc(Cl)cc2)CC1	nt	nt	-2	nt	nt	nt
N#Cc1cccc(C#N)c1Oc1ccc(N)cc1	nt	nt	1	nt	1	1
CCC(=O)c1ccc(/C=C/c2nc3ccccc3n2C)o1	112	4.8*	-1	125	1	-35
CC(=O)c1c(C)[nH]c(C(=O)Nc2ccccc2Cl)c1C	nt	nt	59*	nt	nt	nt
Cc1cc(N2CCC(C)CC2)n2ncc(-c3ccccc3)c2n1	132*	0.8	14	194*	0	-49
Nc1c(Cl)cc(C2=NCCn3nc4cc(C(F)(F)F)ccc4c32)cc1Cl	nt	nt	54*	nt	nt	nt
CCOC(=O)c1c(C)[nH]c(O)c1C=Nc1ccc(C(F)(F)F)cc1	106	0.84	62*	4	1	-7
Brc1ccccc1C1CC(c2ccccc2)=Nc2ccccc2N1 (stereo unspecified)	135*	2.4	40	149*	0	-7
Nc1c(C(=O)Nc2ccccc2F)sc2nc(-c3ccco3)ccc12	121	0.56	-12	140*	0	-32
CCOc1ccc(S(=O)(=O)Nc2ccn(C)n2)cc1	nt	nt	-1	nt	nt	nt
O=C(Nc1nc(-c2ccc(F)c(F)c2)cs1)c1ccc(OCC2CCCO2)cc1 (stereo unspecified)	110	0.99	8	24	1	-30
COc1ccccc1NC(=O)Nc1nc(CC(=O)Nc2cc(F)ccc2F)cs1	nt	nt	63*	nt	nt	nt
CC(=O)N1N=C(c2cccc([N+](=O)[O-])c2)OC1c1ccccc1Cl (stereo unspecified)	107	1.4	2	22	1	-8
O=C(CC(SCCO)c1ccc2c(c1)OCO2)c1cccs1 (stereo unspecified)	132*	3.2	2	69	3	-22
O=C(NCCc1csc(-c2cccnc2)n1)c1ccccc1	100	1.3	4	-4	0	-7
COCCNc1nc(-c2ccccc2)nc2ccccc12	100	1.1	10	22	1	-20
CC(=O)/C(=N/Nc1ccc(C)cc1)Sc1nnc(CCc2ccccc2)n1-c1ccccc1	100	4.4*	4	-1	1	10
C/C(=N/NS(=O)(=O)c1ccccc1)c1ccc(Cl)cc1	102	1.3	53*	-7	0	-12
Nc1ccc(NC(=O)c2cccs2)cc1	105	1.2	1	-9	0	-7
COc1ccc2c3c1OC1CC(O)C=CC31CCN(C)C2 (stereo unspecified)	nt	nt	-2	nt	3.1*	3
COCCOCCn1c(/C=C/c2ccccc2)nc2ccccc21	135*	6*	8	166*	0	-41
